According to ChEMBL document CHEMBL4765483 (J Med Chem, 2021):

How the values were obtained:
Settings in all cases: Cell membrane
[1] = molecular target: T1, Adenosine receptor A1 (Homo sapiens) (UniProt P30542); assay: Displacement of [3H]DPCPX from human adenosine A1 receptor expressed in CHO cell membranes at 1 uM incubated for 60 mins by scintillation counting method
T1 sequence (whole entry): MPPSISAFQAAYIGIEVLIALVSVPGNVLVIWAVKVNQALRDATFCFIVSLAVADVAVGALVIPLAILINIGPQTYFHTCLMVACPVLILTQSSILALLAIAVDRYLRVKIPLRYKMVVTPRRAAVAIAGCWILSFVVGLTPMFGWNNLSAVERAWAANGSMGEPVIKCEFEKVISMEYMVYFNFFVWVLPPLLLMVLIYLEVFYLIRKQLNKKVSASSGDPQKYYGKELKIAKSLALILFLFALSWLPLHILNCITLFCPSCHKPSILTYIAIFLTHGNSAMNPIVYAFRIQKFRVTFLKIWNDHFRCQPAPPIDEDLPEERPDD

[2] = molecular target: Adenosine receptor A2a (Homo sapiens) (UniProt P29274); assay: Displacement of [3H]ZM2421385 from adenosine A2A receptor expressed in human HeLa cell membranes at 1 uM incubated for 30 mins by scintillation counting method
Adenosine receptor A2a (Homo sapiens), sequence (P29274 whole entry): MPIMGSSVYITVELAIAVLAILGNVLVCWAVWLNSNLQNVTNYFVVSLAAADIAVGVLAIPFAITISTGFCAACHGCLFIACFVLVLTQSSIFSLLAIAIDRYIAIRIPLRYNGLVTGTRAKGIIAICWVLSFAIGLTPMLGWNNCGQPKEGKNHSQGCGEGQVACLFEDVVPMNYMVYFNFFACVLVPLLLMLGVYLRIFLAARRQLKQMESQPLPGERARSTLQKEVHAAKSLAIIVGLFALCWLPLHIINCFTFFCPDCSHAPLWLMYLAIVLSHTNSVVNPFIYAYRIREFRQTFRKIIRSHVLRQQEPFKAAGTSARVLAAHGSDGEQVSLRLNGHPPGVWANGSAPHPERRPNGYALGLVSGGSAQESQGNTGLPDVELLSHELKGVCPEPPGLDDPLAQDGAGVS

[3] = molecular target: T2, Adenosine receptor A2b (Homo sapiens) (UniProt P29275); assay: Displacement of [3H]DPCPX from human adenosine A2B receptor expressed in HEK293 cell membranes at 1 uM incubated for 30 mins by scintillation counting method
T2 sequence (whole entry): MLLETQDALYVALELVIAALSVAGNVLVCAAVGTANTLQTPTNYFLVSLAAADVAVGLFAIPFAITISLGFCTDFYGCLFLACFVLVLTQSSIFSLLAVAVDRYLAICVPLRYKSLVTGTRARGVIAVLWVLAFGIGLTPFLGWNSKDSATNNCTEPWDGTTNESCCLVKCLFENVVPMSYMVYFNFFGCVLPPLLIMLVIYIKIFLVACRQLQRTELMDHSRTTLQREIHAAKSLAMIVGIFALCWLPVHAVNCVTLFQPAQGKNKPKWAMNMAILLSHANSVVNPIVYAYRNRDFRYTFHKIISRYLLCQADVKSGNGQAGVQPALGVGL

[4] = molecular target: T3, Adenosine receptor A3 (Homo sapiens) (UniProt P0DMS8); assay: Displacement of [3H]NECA from adenosine A3 receptor expressed in human HeLa cell membranes at 1 uM incubated for 180 mins by scintillation counting method
T3 sequence (whole entry): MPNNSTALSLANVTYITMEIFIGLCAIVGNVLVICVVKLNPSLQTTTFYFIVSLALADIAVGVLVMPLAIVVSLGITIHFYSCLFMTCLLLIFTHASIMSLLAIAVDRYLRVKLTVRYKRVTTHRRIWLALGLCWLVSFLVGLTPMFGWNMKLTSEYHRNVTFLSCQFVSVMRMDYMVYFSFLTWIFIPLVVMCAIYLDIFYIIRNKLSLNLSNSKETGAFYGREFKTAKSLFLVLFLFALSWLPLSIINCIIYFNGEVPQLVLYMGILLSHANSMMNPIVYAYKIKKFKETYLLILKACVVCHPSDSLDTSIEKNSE
Procedure, shortened: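 hA3AR in HeLa membranes (3 pmol/mg protein) with 10 nM [3H]NECA (KD 8.7 nM); nonspecific binding with 100 μM R-PIA; incubated 180 min at 25 °C, washed, filtered, radioactivity counted.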

SMILES	inhibition [1]	inhibition [2]	inhibition [3]	inhibition [4]	inhibition ([3]; filed as antagonist)
CC(=O)C1=C(C)NC(=O)NC1c1cccs1 (racemic)	11%	2%	2%	3%	–
CC(=O)C1=C(C)NC(=O)NC1c1ccoc1 (racemic)	6%	1%	15%	2%	–
CC(=O)C1=C(C)NC(=O)NC1c1ccsc1 (racemic)	9%	1%	24%	1%	–
CC1=C(C(=O)C2CC2)C(c2cccs2)NC(=O)N1 (racemic)	1%	1%	1%	15%	–
CC1=C(C(=O)C2CC2)C(c2ccoc2)NC(=O)N1 (racemic)	1%	1%	10%	16%	–
CC1=C(C(=O)C2CC2)C(c2ccsc2)NC(=O)N1 (racemic)	2%	4%	1%	1%	–
CC1=C(C(=O)CC(C)C)C(c2cccs2)NC(=O)N1 (racemic)	19%	1%	–	18%	43%
CC1=C(C(=O)NC(C)C)C(c2ccco2)NC(=O)N1 (racemic)	3%	1%	2%	4%	–
CC1=C(C(=O)NC(C)C)C(c2cccs2)NC(=O)N1 (racemic)	2%	22%	–	1%	40%
CC1=C(C(=O)NC(C)C)C(c2ccoc2)NC(=O)N1 (racemic)	1%	1%	3%	3%	–
CC1=C(C(=O)NC(C)C)C(c2ccsc2)NC(=O)N1 (racemic)	8%	1%	3%	1%	–
CC1=C(C(=O)OC(C)(C)C)C(c2ccsc2)NC(=O)N1C (racemic)	18%	1%	35%	14%	–
CC1=C(C(=O)OC2CCCCC2)C(c2ccco2)NC(=O)N1 (racemic)	1%	5%	1%	4%	–
CC1=C(C(=O)OC2CCCCC2)C(c2ccoc2)NC(=O)N1 (racemic)	15%	3%	4%	1%	–
CC1=C(C(=O)OCC(C)C)C(c2ccsc2)NC(=O)N1C (racemic)	8%	2%	1%	4%	–
CC1=C(C(=O)SC(C)C)C(c2ccco2)NC(=O)N1 (racemic)	5%	2%	22%	1%	–
CC1=C(C(=O)SC(C)C)C(c2cccs2)NC(=O)N1 (racemic)	1%	1%	1%	1%	–
CC1=C(C(=O)SC(C)C)C(c2ccsc2)NC(=O)N1 (racemic)	24%	2%	14%	1%	–
CC1=C(C(N)=O)C(c2cccs2)NC(=O)N1 (racemic)	2%	1%	3%	1%	–
CC1=C(C(N)=O)C(c2ccoc2)NC(=O)N1 (racemic)	1%	3%	6%	2%	–
CC1=C(C(N)=O)C(c2ccsc2)NC(=O)N1 (racemic)	2%	18%	1%	1%	–
CC1=C(c2ncc(C)o2)C(c2cccs2)NC(=O)N1 (racemic)	21%	7%	–	1%	45%
CCC(CC)OC(=O)C1=C(C)NC(=O)NC1c1ccco1 (racemic)	2%	3%	35%	1%	–

SMILES	inhibition [1]	inhibition [2]	inhibition [3]	inhibition [4]	inhibition ([3]; filed as antagonist)
CCC(CC)OC(=O)C1=C(C)NC(=O)NC1c1cccs1 (racemic)	13%	4%	6%	1%	–
CCC(CC)OC(=O)C1=C(C)NC(=O)NC1c1ccoc1 (racemic)	17%	2%	28%	5%	–
CCCC(=O)C1=C(C)NC(=O)NC1c1cccs1 (racemic)	2%	23%	9%	2%	–
CCCC(=O)C1=C(C)NC(=O)NC1c1ccoc1 (racemic)	1%	2%	22%	2%	–
CCCC(=O)C1=C(C)NC(=O)NC1c1ccsc1 (racemic)	6%	11%	9%	1%	–
CCCOC(=O)C1=C(C)N(C)C(=O)NC1c1ccsc1 (racemic)	2%	3%	1%	11%	–
CCN(CC)C(=O)C1=C(C)NC(=O)NC1c1ccco1 (racemic)	11%	9%	31%	19%	–
CCN(CC)C(=O)C1=C(C)NC(=O)NC1c1cccs1 (racemic)	13%	15%	22%	31%	–
CCN(CC)C(=O)C1=C(C)NC(=O)NC1c1ccoc1 (racemic)	15%	6%	12%	37%	–
CCN(CC)C(=O)C1=C(C)NC(=O)NC1c1ccsc1 (racemic)	11%	9%	11%	35%	–
CCNC(=O)C1=C(C)NC(=O)NC1c1ccco1 (racemic)	2%	1%	1%	3%	–
CCNC(=O)C1=C(C)NC(=O)NC1c1cccs1 (racemic)	1%	1%	1%	4%	–
CCNC(=O)C1=C(C)NC(=O)NC1c1ccoc1 (racemic)	1%	2%	2%	1%	–
CCNC(=O)C1=C(C)NC(=O)NC1c1ccsc1 (racemic)	3%	17%	1%	1%	–
CCOP(=O)(OCC)C1=C(C)NC(=O)NC1c1ccco1 (racemic)	3%	4%	2%	4%	–
CCOP(=O)(OCC)C1=C(C)NC(=O)NC1c1cccs1 (racemic)	2%	5%	7%	5%	–
CCOP(=O)(OCC)C1=C(C)NC(=O)NC1c1ccoc1 (racemic)	1%	8%	3%	2%	–
CCOP(=O)(OCC)C1=C(C)NC(=O)NC1c1ccsc1 (racemic)	4%	3%	1%	1%	–
CCSC(=O)C1=C(C)NC(=O)NC1c1ccco1 (racemic)	6%	2%	29%	14%	–
CCSC(=O)C1=C(C)NC(=O)NC1c1cccs1 (racemic)	6%	8%	1%	1%	–
CCSC(=O)C1=C(C)NC(=O)NC1c1ccoc1 (racemic)	3%	1%	1%	1%	–
CCSC(=O)C1=C(C)NC(=O)NC1c1ccsc1 (racemic)	11%	1%	17%	2%	–
COC(=O)C1=C(C)N(C)C(=O)NC1c1ccsc1 (racemic)	24%	13%	26%	22%	–
